Results on 5 molecules are retold here after ChEMBL document CHEMBL1127550 (J Med Chem, 1994).

The species entered for data set [1] is Mus musculus. Briefly: Tested for potency towards inhibition of the twitch response in mouse vas deferens. In kind it is functional. In a few lines:
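Vasa deferentia from albino MF1 mice were mounted at 0.5 g initial tension in Mg2+-free Krebs at 37 °C, gassed 95% O2/5% CO2, and stimulated electrically (0.5 ms pulses). Increasing doses were added after washout; twitch amplitude at 14-15 min post-addition was compared with the pre-drug final minute. IC50 came from nonlinear-regression sigmoid log concentration-response curves, n = 6-8 tissues.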

Data set [2] deals with T1, Cannabinoid receptor (Rattus norvegicus, UniProt Q9QZN9+P20272). Briefly: Binding affinity for the cannabinoid receptor in the absence of phenylmethanesulfonyl fluoride (PMSF) was determined in rat fore brain membranes. In kind it is cell membranes, Membrane.
Data set [3] addresses T1, Cannabinoid receptor. Nature of the data set: Binding affinity for the cannabinoid receptor in the presence of phenylmethanesulfonyl fluoride (PMSF) was determined in rat fore brain membranes. It is filed as cell membranes, Membrane.
The subject of data set [4] is Mus musculus. Briefly: Mean difference between rectal temperature measured at time zero and rectal temperature measured at 10 min at 3.125 (mg/kg) intravenous dose in 6 mice. To be noted: in vivo. It is filed as ADME, organism-based. The procedure, abridged: (§1)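 Male MF1 mice (23-29 g), drug dispersed with two parts Tween 80 by weight in 0.9% saline, injected iv at time zero; Tween 80 vehicle control. Rectal thermistor probe inserted 3 cm, read shortly before time zero and at 10 min; change = difference. Mice unrestrained in separate cages, ambient 20-22 °C. Means ± SE, Dunnett's test versus vehicle.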

In data set [5] the test system is Mus musculus. Briefly: Mean number of squares entered(counts) over a 5 min period after placement in the center of a walled arena marked out in 16 squares of equal size at 1.5625 (mg/kg) intravenous dose in 6 mice. In kind it is ADME, organism-based. Conditions: in vivo. The procedure, abridged:
(§2)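 Male MF1 mice (23-29 g) given drug iv at time zero (Tween 80/saline dispersion; vehicle control). Each mouse was placed immediately in the centre of a 30 × 30 cm walled arena divided into 16 equal squares. Squares entered from 0 to 5 min were counted. Ambient 20-22 °C, means ± SE, Dunnett's test against vehicle.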

Data set [6] concerns Mus musculus. Briefly: Mean difference between rectal temperature measured at time zero and rectal temperature measured at 10 min at 1.5625 (mg/kg) intravenous dose in 6 mice. In kind it is ADME, organism-based. To be noted: in vivo. The procedure, abridged: as §1
Data set [7] relates to Mus musculus. Briefly: Mean percentage time spend immobile on ring between 5 and 10 min at 3.125 (mg/kg) intravenous dose in 6 mice. In kind it is ADME, organism-based. Conditions: in vivo. In a few lines: (§3)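 In male MF1 mice (23-29 g) dosed iv at time zero with a Tween 80/saline dispersion, each animal was placed at 5 min on a 5.5-cm horizontal ring on a 16-cm stalk. The percentage of the 5-min session spent immobile was scored. Ambient 20-22 °C, means ± SE, Dunnett's test versus vehicle.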

For data set [8], the system named is Mus musculus. Briefly: Mean number of squares entered(counts) over a 5 min period after placement in the center of a walled arena marked out in 16 squares of equal size at 3.125 (mg/kg) intravenous dose in 6 mice. In kind it is ADME, organism-based. To be noted: in vivo. The procedure, abridged: as §2
Data set [9] deals with Mus musculus. Nature of the data set: Mean percentage time spend immobile on ring between 5 and 10 min at 1.5625 (mg/kg) intravenous dose in 6 mice. In kind it is ADME, organism-based. To be noted: in vivo. In a few lines: as §3
For data set [10], the system named is Mus musculus. Nature of the data set: Mean percentage time spend immobile on ring between 5 and 10 min at 10 (mg/kg) intravenous dose in 6 mice. It is filed as ADME, organism-based. Conditions: in vivo. In a few lines: as §3
The test system of data set [11] is Mus musculus. Nature of the data set: Mean percentage time spend immobile on ring between 5 and 10 min at 6.25 (mg/kg) intravenous dose in 6 mice. It is filed as ADME, organism-based. Conditions: in vivo. In a few lines: as §3
Data set [12] deals with Mus musculus. Nature of the data set: Mean number of squares entered(counts) over a 5 min period after placement in the center of a walled arena marked out in 16 squares of equal size at 6.25 (mg/kg) intravenous dose in 6 mice. Conditions: in vivo. In kind it is ADME, organism-based. In a few lines: as §2
For data set [13], the system named is Mus musculus. Briefly: Mean difference between rectal temperature measured at time zero and rectal temperature measured at 10 min at 10 (mg/kg) intravenous dose in 6 mice. In kind it is ADME, organism-based. Conditions: in vivo. The procedure, abridged:
as §1

For data set [14], the system named is Mus musculus. Briefly: Mean number of squares entered(counts) over a 5 min period after placement in the center of a walled arena marked out in 16 squares of equal size at 10 (mg/kg) intravenous dose in 6 mice. It is filed as ADME, organism-based. To be noted: in vivo. The procedure, abridged:
as §2

In data set [15] the test system is Mus musculus. Nature of the data set: Mean difference between rectal temperature measured at time zero and rectal temperature measured at 10 min at 6.25 (mg/kg) intravenous dose in 6 mice. In kind it is ADME, organism-based. Conditions: in vivo. In a few lines: as §1

In the data set filed under Mus musculus [1], `CCCCC/C=C\C/C=C\C/C=C\C/C=C\CCCC(=O)NC[C@H](C)O` showed an IC50 of 47 nM. Further, the Ki on Cannabinoid receptor [2] was determined as 158 nM; on Cannabinoid receptor [3] it was 26 nM.
Take `CCCCC/C=C\C/C=C\C/C=C\C/C=C\CCCC(=O)N[C@@H](C)CO`: the IC50 in the data set listed under Mus musculus [1] came out at 230 nM. That is a sub-micromolar value.
With `CCCCC/C=C\C/C=C\C/C=C\C/C=C\CCCC(=O)NC[C@@H](C)O`, half-maximal inhibition in the data set listed under Mus musculus [1] (IC50) was put at 100 nM. The Ki on Cannabinoid receptor [2] is recorded as over 2950 nM; at Cannabinoid receptor [3], 119 nM.
Take `CCCCC/C=C\C/C=C\C/C=C\C/C=C\CCCC(=O)N[C@H](C)CO` [METHANANDAMIDE]: the results for the Body temperature in the data set on Mus musculus [4] and with Mus musculus [6] were 1.5 °C and 0.27 °C, respectively. In the data set listed under Mus musculus [1], the IC50 stood at 12 nM. Also, the Hypokinesia in the data set with Mus musculus [5] was determined as 76.8 Counts; in the data set with Mus musculus [8], 26.5 Counts. Further, the Ring immobility in the data set on Mus musculus [7] is recorded as 87.4%; with Mus musculus [9], 40.2%.
Take `CCCCC/C=C\C/C=C\C/C=C\C/C=C\CCCC(=O)NCCO` [ANANDAMIDE]: the figures for the Ring immobility in the data set on Mus musculus [10] and in the data set with Mus musculus [11] were 64.2% and 93.9%, respectively. The Hypokinesia with Mus musculus [12] is listed as 10.2 Counts; with Mus musculus [14], 14.7 Counts. For the same molecule, the Body temperature was -1.43 °C in the data set on Mus musculus [13] and -3.18 °C in the data set with Mus musculus [15]. Moreover, in the data set filed under Mus musculus [1], the IC50 was found to be 52 nM.
